# Experimental data taken from the EternaBench riboswitch data.
# Test system: MS2 coat protein
# Assay: apparent Kd, MS2 coat protein; higher = weaker binding; RNA-MaP array; FMN 200 µM where present
# Summary of the method: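 Each design was made on Illumina sequencing-chip clusters by stalled E. coli RNA polymerase and titrated with SNAP-549-labelled MS2 coat protein from 0.7 or 1.5 nM, doubling to 3 µM, in the absence and then the presence of constant ligand. The buffer was 100 mM Tris-HCl pH 7.5, 80 mM KCl, 4 mM MgCl2, BSA, DTT, yeast tRNA and Tween-20. The apparent Kd is the median of filtered per-cluster fits of binding curves, with green signal normalised to red-channel RNA signal and control-cluster median Fmax.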
# [1] = designed as: OFF switch for flavin mononucleotide, no ligand
# [2] = ligand present: flavin mononucleotide, designed as: OFF switch for flavin mononucleotide
# [3] = designed as: ON switch for flavin mononucleotide, no ligand
# [4] = ligand present: flavin mononucleotide, designed as: ON switch for flavin mononucleotide
Sequence,apparent Kd [1] [nM],apparent Kd [2] [nM],apparent Kd [3] [nM],apparent Kd [4] [nM]
GCACUGGAUGUAGGAUAUCAGGACGAUAAGUCCUGAGAAGGACAUGAGGAUCACCCAUGUCCUAAAACCAGUGCAUAUAAUAUA,14.4,16.7,,
GCACUUUUAUUUGAACCGAUUCGAACAUGAGGAUCACCCAUGUAGGAUAUGCUAAAAGUUGUGAUGCAGAAGGACAUUAAGUGC,5.94,6.99,,
GCAGCAAUCUAAUACAUGAGGAUCACCCAUGUCGAGAGAUAUGAGGAUAUGCAUCUGAAGAAGAUGCAGAAGGCAUUGUGCUGC,,,10.7,6.48
GCAGCACUUUAAAACAUGAGGAUCACCCAUGUCGAUUGUUAUGAGGAUAUGCAUCGGAUGAAGAUGCAGAAGGCAUUGUGCUGC,,,7.36,6.23
GCAGCUAAUAUUAUACAUGAGGAUCACCCAUGUUACAUGAGUAAGGAUAUUGAUGAUUAUAUAAACAAGAAGGUACGUAGCUGC,,,15.7,7.49
GCAGCUAAUGCAGGAUAUCAGCACGUGUAGUGCUGAGAAGGGCACAUGAGGAUCACCCAUGUGAUCAAUCAAUGUUAAUGCUGC,9.43,38.3,,
GCAUGGAAAGUGAGGAUAUACCACUGGAUACAGUGGUAGAAGGCACAUGAGGAUCACCCAUGUUUCUACCAUGC,13.4,19.1,,
GCAUGGUAUGAGAAGGCAUAUUUAAUCUAACAACAUGUUUACAUGAGGAUCACCCAUGUUACCAAUGAGGAUAUCAUACCGUGC,7.31,7.28,,
GCAUUGAUAACAGGAUAUAUGUAUCCUACAUGAGGAUCACCCAUGUAGGUGAUCAGCCGCGAUAAGUAGAAGGGUUAUCAAUGC,,,18,13.7
GCCAACUCAUGAGGAUAUGGCACCUUAUUGGUGCCAGAAGGCGUGUCAAUUGACAUGAGGAUCACCCAUGUAUUAUAGUUGGCA,,,446,70.3
GCCAACUUAUGAGGAUAUGGCACCUUAUUGGUGCCAGAAGGCAUGUCAAUUGACAUGAGGAUCACCCAUGUAUUAUAGUUGGCA,,,700,108
GCCAAUACCGAGGAUAUCCUGAAGCACAUAUCUGGAGAAGGCGGUACAUGAGGAUCACCCAUGUGCUCGUGAGA,21.6,33,,
GCCAGGGAUUCAGGAUAUAUUAGCCGAGGCCGCGUAGAAGGGAAAUCCUGACAUGAGGAUCACCCAUGUCGACCCGCCUUCCUC,,,28.5,29.2
GCCAGUUAUGUAGGAUAUGCGAAGCGAGCCUGAGCAGAAGGACAUGAGGAUCACCCAUGUAUUGCGGUUUGAGUACUGAUCGCU,27.9,107,,
GCCAGUUAUGUAGGAUAUGCGAGGCGAGCCUGAGCAGAAGGACAUGAGGAUCACCCAUGUAUUGCGGUUUAAGUUCAGAUCGCU,17.6,23.4,,
GCCAUCGCAUGAGGAUAUAAUCGGGUUUCCCGUUUAGAAGGCAUGUCAUAAGACAUGAGGAUCACCCAUGUAGUUAAGAUGGCA,,,471,27
GCCAUCGCAUGAGGAUAUGGCACCGGUUCGGUGCCAGAAGGCAUGUCAAAUGACAUGAGGAUCACCCAUGUAGUUAAGAUGGCA,,,215,14.7
GCCAUCGCAUGAGGAUAUGGCACCGUUUCGGUGCCAGAAGGCAUGUCAUAAGACAUGAGGAUCACCCAUGUGGUUAAGAUGGCA,,,865,50.9
GCCAUCGCGUGAGGAUAUGCUCCGGUUUCCGGAGCAGAAGGCAUGUCAUAAGACAUGAGGAUCACCCAUGUAGUUAAGAUGGCA,,,238,9.79
GCCCGGCAUACAUGAGGAUCACCCAUGUCAGAAAGGGUAAUCAGAAGGUACUAUUAGAGAAAGAGUAAGGAUAUGAAGCCGGGC,,,599,134
GCCGAAAAUGUGAGGAUAUACCUAUGGAUACAUAGGUAGAAGGCACAUGAGGAUCACCCAUGUUCCUCAUCGGC,114,435,,
GCCGAAAGUGUGAGGAUAUACCUAUGGAUACAUAGGUAGAAGGCACAUGAGGAUCACCCAUGUUCCUAAACGGC,80.2,421,,
GCCGAUUAAGUCAGGAUAUACCUAUGGAUACAUAGGUAGAAGGGACAUGAGGAUCACCCAUGUUCCUCAGCGGC,16.6,50.2,,
GCCGAUUAAGUGAGGAUAUACCUAUGGAUACAUAGGUAGAAGGUACAUGAGGAUCACCCAUGUUCCUCAUCGGC,10,12.2,,
GCCGCCCGAUCUGGCUUUUGGGCUAGAAGGGCAUAUGUGGUUCAGGACAUGAGGAUCACCCAUGUGCAGGAUAUAGCCCACCGC,25.1,53,,
GCCGGGUAGGCAGGAUAUCCUCGCGCAAACACAUGAGGAUCACCCAUGUACACAAAACGUGAUAUGGAGAAGGGCUGACCCGCA,,,33.9,5.84
GCCGGUUACACAGGAUAUCCCAUGUCGACGGCGACAUGAGGAUCACCCAUGUCCUGGACGGGUUAGGAGAAGGGUGUAAAAUGC,,,110,51.8

Sequence,apparent Kd [1] [nM],apparent Kd [2] [nM],apparent Kd [3] [nM],apparent Kd [4] [nM]
GCCGUAAAUGUGAGGAUAUACCUAUGGAAACAUAGGUAGAAGGCACAUGAGGAUCACCCAUGUCCUUAAUCGGC,447,406,,
GCCGUGUUAGGAUAUUAAAGACCUGCGCCGAGCGCAGGAAGUAAGAAGGAACAUGAGGAUCACCCAUGUGUCCG,18.1,16.1,,
GCCUCACAUGAGGAUCACCCAUGUCAGGAUAUACCCAUCCGGCGCAAUUGCAGCCGUAGUAGAAGGGACAUGCA,21.2,45.8,,
GCCUCACAUGAGGAUCACCCAUGUCAGGAUAUCUAACGCGAGGUGCAGGCACUUCGUGAGAGAAGGGACGUCAA,20.3,34.4,,
GCCUGCCGUGGCACGGUAGCACCGGAGGAUAUCCGCGUCGGUCAUGACAUGAGGAUCACCCAUGUGGAGAAGGCUGGUUUGUCC,10.8,21.2,,
GCCUGCUGGCGAGGAUAUUCUGUGCGGUUUCGGCUCGUGUCUGUUACAUGAGGAUCACCCAUGUGGGAGAAGGUGUCUGUGGCC,7.76,7.28,,
GCGAAUUAGUGAGGAUAUACAUAAUUUAAAACUGUAGAAGGCACAAUCCUCAAGACAUGAGGAUCACCCAUGUGAUAUUAAGCU,46,158,,
GCGAGGACGGCAGGAUAUUGACAUGAGGAUCACCCAUGUAUUUGGGAGUGUUCACUGAAUUCUUACGAGAAGGGCCGUCCACGC,312,261,,
GCGAUUUUGUAAGGAUAUACACCAGUUUCAAGUGUAGAAGGUACUUACAUGAGGAUCACCCAUGUAUACUUGGAUAAUAGUCGC,,,17.4,17.5
GCGAUUUUGUAAGGAUAUACACGAGUUUCAAGUGUAGAAGGUACUUACAUGAGGAUCACCCAUGUAUACUUGGAUAAUAGUCGU,,,29.2,23.5
GCGAUUUUGUAAGGAUAUACUCGAGUUUUAAGAGUAGAAGGUACUUACAUGAGGAUCACCCAUGUCUAACGUAAUACUAGUCGC,,,10.3,9.24
GCGAUUUUGUAAGGAUAUAUACGAGUUUCAAGUGUAGAAGGUACUUACAUGAGGAUCACCCAUGUAUACAUGGAUAAUAGUCGC,,,269,136
GCGCGCGCAGGAUAUACAAUGGGCCCGGGAAACCGGGCCCUACAUGAGGAUCACCCAUGUAGAAGGGUGUGUGU,606,468,,
GCGCGCGCCGCAGGAUAUGGUUUGUUCGUUGAACCAGAAGGGCGACAUGAGGAUCACCCAUGUACAUGAGGAUCACCCAUGUGC,59.2,51,,
GCGCGGAACCUAGGAUAUCCGGCAUGGACGGGUGGUAGGUCUCCCACAUGAGGAUCACCCAUGUAGGAGAAGGAGGAUCACGGG,6.17,6.83,,
GCGCUGCGUCAGAAGGGCCGAAAAGAGAAGACGGCAGGAUAUGACAUGAGGAUCACCCAUGUACACGUCGCCGUGGGUGUUGGA,57.9,65,,
GCGCUUAUACAGAAGGCCAGUUACAUGAGGAUCACCCAUGUUAGAUUGUGGAGGAUAUGUGUUUUAUUACAGAUAGUUGAGCGC,,,13.4,6.84
GCGCUUAUACAGAAGGCCAUAUACAUGAGGAUCACCCAUGUUACAUGGUGGAGGAUAUGUUAUUAAGUACAGGUAGAUGAGCGC,,,5.98,5.38
GCGGGAGGAGGAUAUACAAUCGUGUGACCCGGACCCUAUGGACAUGAGGAUCACCCAUGUAGAAGGUUUCCCUU,112,568,,
GCGUAACAUGAGGAUCACCCAUGUGCCCGAGAAUUCGGGCCGAGAAGGGUGACCGGACGUAUGGCACAGGAUAUCGACGUUGUG,,,25.2,12.1
GCGUAUAAGGUGUAGCUAGACAUUCAAGAAGGGUGAAGAACAUGAGGAUCACCCAUGUAGUAGGUACAGGAUAUUGAUUUACGC,,,656,372
GCGUAUAUAUGAUUUAUAAAACAGUCAGAAGGUGAGAAGACGACAUGAGGAUCACCCAUGUUAUUCAAGGAUAUGAUAAUGCGC,,,13.1,7.74
GCGUCAGAAUUAAUUGUGACAGACAGAAGGCAAUAGUAUGUGACAGACAUGAGGAUCACCCAUGUUGAGGAUAUGUAUUGACAC,6.6,7.36,,
GCGUCAGAAUUAAUUGUGACAGACAGAAGGCAAUAGUUCAUGUCAGACAUGAGGAUCACCCAUGUUGAGGAUAUGUAUUUACUC,7.54,8.35,,
GCGUCCCGCAGAGGAUAUGUUGUUCCGCCUACAUGAGGAUCACCCAUGUCAAAGGGCUGAUCCCGACAGAAGGCUGAAGGAUAC,,,130,138
GCGUGGUUCUAGAAGGUGCUAGCGAUAAGCUAGCAAGGAUAUAGACAUGAGGAUCACCCAUGUCUUUGUGAAAUCGACACACGC,5.58,6.39,,
GCGUUAGUAUCACAUGUAUUACAUGAGGAUCACCCAUGUUACUAGGAUAUGUAUUAGUAUUAUCAACAGAAGGAGUAAUAACGC,12.5,17.6,,
